Data published in ChEMBL document CHEMBL1132372, “The opioid mu agonist/delta antagonist DIPP-NH(2)[Psi] produces a potent analgesic effect, no physical dependence, and less tolerance than morphine in rats” (J Med Chem, 1999).
Square brackets hold non-standard residues; d marks the D form. Peptide text beside a SMILES is read from it. NMeDmt = CN[C@@H](Cc1c(C)cc(O)cc1C)C(=O)O; Dmt = Cc1cc(O)cc(C)c1C[C@H](N)C(=O)O; Tic = O=C(O)[C@@H]1Cc2ccccc2CN1

What was measured:
[1] = molecular target: Kappa-type opioid receptor (Cavia porcellus, UniProt P41144); assay: Binding affinity for Opioid receptor kappa 1 determined by displacement of [3H]U-69593 from guinea pig brain membranes; set-up: species or system Membrane
Summary of the method: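 Guinea pig brain membranes incubated 2 h at 0 °C with 0.80 nM [3H]U69,593. IC50 taken from log dose-displacement curves; Ki by Cheng-Prusoff using Kd 2.9 nM.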

[2] = molecular target: Delta-type opioid receptor (Rattus norvegicus, UniProt P33533); assay: Binding affinity for Opioid receptor delta 1 determined by displacing [3H]-DSLET from rat brain membrane binding sites
Mus musculus [3] = species on record: Mus musculus; assay: Compound was evaluated for its antagonist potency against delta agonist deltorphin I, by MVD assay(mouse vas deferens).; format: functional
Mus musculus [4] = species on record: Mus musculus; assay: Compound was evaluated for its antagonist potency against delta agonist […] by MVD assay(mouse vas deferens).; format: functional
Cavia porcellus [5] = species on record: Cavia porcellus; assay: Compound was evaluated for antagonist potency against mu receptor. agonist TAPP by GPI (guinea pig ileum) assay.; format: functional
Mu-type opioid receptor = Mu-type opioid receptor (Rattus norvegicus, UniProt P33535); assay: Binding affinity for Opioid receptor mu 1 determined by displacing [3H]DAMGO from rat brain membrane binding sites
Cavia porcellus [6] = species on record: Cavia porcellus; assay: Compound was evaluated for inhibition of electrically evoked contractions of the GPI (guinea pig ileum); format: functional
Summary of the method: (§1)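 Inhibition of electrically evoked contractions of guinea pig ileum. Each preparation also run with a [Leu5]enkephalin standard dose-response curve, and test IC50 values normalised against it.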

Cavia porcellus [7] = species on record: Cavia porcellus; assay: Compound was evaluated for inhibition of electrically evoked contractions of the GPI (guinea pig ileum); PA=Partial agonist; format: functional; summary of the method: as §1
Rattus norvegicus = species on record: Rattus norvegicus; assay: Analgesic Potency of compound in Comparison with Morphine evaluated by rat tail flick test; format: functional

Sequence of Kappa-type opioid receptor (P41144 whole entry): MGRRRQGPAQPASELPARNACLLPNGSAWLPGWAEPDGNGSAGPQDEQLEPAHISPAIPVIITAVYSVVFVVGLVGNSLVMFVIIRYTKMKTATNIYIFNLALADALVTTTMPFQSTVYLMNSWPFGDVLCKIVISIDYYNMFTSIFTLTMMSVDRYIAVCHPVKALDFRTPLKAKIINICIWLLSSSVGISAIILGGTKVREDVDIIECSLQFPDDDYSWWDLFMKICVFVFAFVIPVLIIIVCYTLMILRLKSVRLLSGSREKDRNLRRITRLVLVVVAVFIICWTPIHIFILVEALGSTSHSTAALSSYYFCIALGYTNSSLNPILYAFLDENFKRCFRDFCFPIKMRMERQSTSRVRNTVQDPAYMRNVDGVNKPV
Sequence of Mu-type opioid receptor (P33535 whole entry): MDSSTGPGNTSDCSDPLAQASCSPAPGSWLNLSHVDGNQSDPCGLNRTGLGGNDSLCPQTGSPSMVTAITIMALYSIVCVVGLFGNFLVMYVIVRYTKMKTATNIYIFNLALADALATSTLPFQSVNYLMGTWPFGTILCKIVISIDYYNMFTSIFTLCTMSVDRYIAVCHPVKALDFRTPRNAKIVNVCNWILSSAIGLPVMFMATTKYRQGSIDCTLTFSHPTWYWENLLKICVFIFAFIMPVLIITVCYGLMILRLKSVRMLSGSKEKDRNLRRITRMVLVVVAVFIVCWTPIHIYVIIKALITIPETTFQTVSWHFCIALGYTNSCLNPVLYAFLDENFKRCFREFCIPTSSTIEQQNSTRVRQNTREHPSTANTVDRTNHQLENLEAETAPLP
Sequence of Delta-type opioid receptor (P33533 whole entry): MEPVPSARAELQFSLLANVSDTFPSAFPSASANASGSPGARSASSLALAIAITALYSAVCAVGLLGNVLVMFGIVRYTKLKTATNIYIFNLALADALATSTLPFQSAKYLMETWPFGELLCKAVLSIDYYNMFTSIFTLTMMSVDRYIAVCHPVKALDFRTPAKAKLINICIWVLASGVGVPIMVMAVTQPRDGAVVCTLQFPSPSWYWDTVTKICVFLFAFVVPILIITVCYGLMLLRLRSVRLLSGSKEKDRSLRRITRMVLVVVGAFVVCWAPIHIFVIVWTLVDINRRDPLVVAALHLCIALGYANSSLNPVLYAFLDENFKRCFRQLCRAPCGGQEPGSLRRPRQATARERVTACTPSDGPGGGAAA

SMILES	Ki [1] [nM]	Ki [2] [nM]	Ke (Mus musculus [3]) [nM]	Ke (Mus musculus [4]) [nM]	Ke (Cavia porcellus [5]) [nM]	Ki (Mu-type opioid receptor) [nM]	IC50 (Cavia porcellus [6]) [nM]	IC50 (Cavia porcellus [7])	ED50 (Rattus norvegicus) [µg]
CN[C@@H](Cc1c(C)cc(O)cc1C)C(=O)N1Cc2ccccc2CC1CN[C@@H](Cc1ccccc1)C(=O)N[C@@H](Cc1ccccc1)C(N)=O (stereo partly drawn)	> 1000	61	54.4	22.1	64.5	76.2			
Cc1cc(O)cc(C)c1C[C@H](N)C(=O)N1Cc2ccccc2CC1CN[C@@H](Cc1ccccc1)C(=O)N[C@@H](Cc1ccccc1)C(N)=O (stereo partly drawn)	> 1000		0.486	0.537			7.71		
Cc1cc(O)cc(C)c1C[C@H](N)C(=O)N1Cc2ccccc2C[C@H]1C(=O)N[C@@H](Cc1ccccc1)C(=O)N[C@@H](Cc1ccccc1)C(N)=O (H-[Dmt][Tic]FF-NH2)	> 1000								
CN[C@@H](Cc1c(C)cc(O)cc1C)C(=O)N1Cc2ccccc2C[C@H]1C(=O)N[C@@H](Cc1ccccc1)C(=O)N[C@@H](Cc1ccccc1)C(N)=O (H-[NMeDmt][Tic]FF-NH2)	> 1000	0.393	0.233	0.235		4.08		Partial agonist	
CN1CC[C@]23c4c5ccc(O)c4O[C@H]2[C@@H](O)C=C[C@H]3[C@H]1C5 [MORPHINE]									0.11
